{"data": "Assay results from different studies", "target": "Tyrosine-protein kinase Fer (FER, Homo sapiens, UniProt P16591)", "note": "Compare with care: the assays were run in different laboratories."}
{"Compound": "Cn1cc(-c2cccc(N3CCc4c(sc5c4CC(C)(C)C5)C3=O)c2CO)cc(Nc2ccncn2)c1=O", "test": "enzyme activity, inhibitor", "conditions": "1 µM", "endpoint": "inhibition", "result": "9%"}
{"Compound": "CC(C)(C)c1cc(C=C(C#N)C#N)cc(Br)c1O", "test": "enzyme activity, inhibitor", "conditions": "0.5 µM", "endpoint": "remaining activity", "result": "100%"}
{"Compound": "COc1cc(Nc2ncc(F)c(Nc3ccc4c(n3)NC(=O)C(C)(C)O4)n2)cc(OC)c1OC", "test": "binding, competition with immobilised ligand", "conditions": "10 µM", "endpoint": "inhibition", "result": "78%"}
{"Compound": "Nc1ncc(-c2nc(N3CCOCC3)nc(N3CCOCC3)n2)c(C(F)F)n1", "test": "binding, competition with immobilised ligand", "conditions": "10 µM", "endpoint": "remaining binding", "result": "67%"}
{"Compound": "COc1ncccc1-c1cnn2ccc(N3CCN(C(=O)OC(C)C)CC3)nc12", "test": "binding, competition with immobilised ligand", "conditions": "1 µM", "endpoint": "remaining binding", "result": "100%"}
{"Compound": "C#Cc1n[nH]c2c(-c3cn([C@@H](C)c4ccccc4)c(=O)[nH]c3=O)cc(F)cc12", "test": "enzyme activity, inhibitor", "conditions": "0.1 µM", "endpoint": "inhibition", "result": "1.5%"}
{"Compound": "CCn1cnc2c(Nc3cccc(Cl)c3)nc(N[C@H]3CCCC[C@H]3N)nc21", "test": "enzyme activity, inhibitor", "conditions": "0.5 µM", "endpoint": "remaining activity", "result": "86.8%"}
{"Compound": "C#Cc1n[nH]c2c(-c3cn([C@@H](C)c4ccccn4)c(=O)[nH]c3=O)cc(F)cc12", "test": "enzyme activity, inhibitor", "conditions": "0.1 µM", "endpoint": "inhibition", "result": "3.7%"}
{"Compound": "Cn1cc(-c2cc(F)cc(N3CCn4c(cc5c4CCCC5)C3=O)c2CO)cc(Nc2ccc(N3CCN(C4COC4)CC3)cn2)c1=O", "test": "enzyme activity, inhibitor", "conditions": "0.1 µM", "endpoint": "inhibition", "result": "10%"}
{"Compound": "Cc1nn(C)cc1-c1nc2c(N3CCN(Cc4ccc(Cl)cc4)CC3)c(Cl)cnc2[nH]1", "test": "binding, competition with immobilised ligand", "conditions": "1 µM", "endpoint": "remaining binding", "result": "100%"}
{"Compound": "Cn1cncc1[C@@](O)(COc1ccc(C#N)cc1-c1ccc(OC(F)(F)F)cc1)c1ccc(C#N)cc1", "test": "cell-free assay, competition with immobilised ligand", "conditions": "1 µM", "endpoint": "remaining binding", "result": "100%"}
